Organism: Mus musculus
Assay: Effective dosage for inhibition of maximal electroshock stimulated convulsions
Type: functional
Procedure, shortened: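 Mice (male Carworth Farms #1), groups of at least eight, were given various doses and tested at the previously determined time of peak effect. Protection was defined as abolition of the hind limb tonic extension component of the seizure. Dosing continued until at least two points lay between 0% and 100% protection. The 50% dose and 95% confidence interval were derived by Finney's method.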

CCOC(=O)Nc1ccc(NCc2ccc(C(F)(F)F)cc2)nc1N.Cl
Log 1/ED50: 4.146

Cl.Nc1nc(NCc2ccccc2)ccc1NC(=O)Oc1ccccc1
Log 1/ED50: 3.942

CCOC(=O)Nc1ccc(NCc2ccc(F)cc2F)nc1N.Cl
Log 1/ED50: 4.321

CCOC(=O)Nc1ccc(NCc2ccc(Cl)cc2)nc1N.Cl
Log 1/ED50: 4.388

CCOC(=O)Nc1ccc(NCc2ccccc2)nc1N.Cl
Log 1/ED50: 4.214

COC(=O)Nc1ccc(NCc2ccc(F)cc2)nc1N.Cl
Log 1/ED50: 4.11

Cc1noc(C)c1C(=O)Nc1ccc(NCc2ccc(F)cc2)nc1N.Cl
Log 1/ED50: 3.94

CCOC(=O)Nc1ccc(NCc2ccc(F)cc2)nc1N.Cl
Log 1/ED50: 4.13

CCOC(=O)Nc1ccc(NCc2ccccc2C)nc1N.Cl
Log 1/ED50: 4.872

CCOC(=O)Nc1ccc(NC(C)c2ccc(F)cc2)nc1N.Cl (stereo not given)
Log 1/ED50: 3.938

CCOC(=O)Nc1ccc(NCc2ccc(S(N)(=O)=O)cc2)nc1N.Cl
Log 1/ED50: 3.572

Cl.Nc1nc(NCc2ccc(Cl)cc2)ccc1NC(=O)Oc1ccccc1
Log 1/ED50: 3.507

CCOC(=O)Nc1ccc(NCc2cccc(F)c2)nc1N.Cl
Log 1/ED50: 4.297

CCOC(=O)Nc1ccc(NCc2ccc(C(C)=O)cc2)nc1N.Cl
Log 1/ED50: 3.831

CCOC(=O)Nc1ccc(NCc2c(C)cc(C)cc2C)nc1N.Cl
Log 1/ED50: 5.268

Cl.Nc1nc(NCc2ccc(F)cc2)ccc1NC(=O)Oc1ccccc1
Log 1/ED50: 3.724

CC(=O)Nc1ccc(NCc2ccc(F)cc2)nc1N.Cl
Log 1/ED50: 3.567

CCOC(=O)Nc1ccc(NCc2ccccc2O)nc1N.Cl
Log 1/ED50: 3.896

Cl.Nc1nc(NCc2ccc(F)cc2)ccc1NC(=O)OCCCl
Log 1/ED50: 4.46

CCOC(=O)Nc1ccc(NCc2c(C)cccc2C)nc1N.Cl
Log 1/ED50: 5.01

CCOC(=O)Nc1ccc(NCc2ccc(C)cc2C)nc1N.Cl
Log 1/ED50: 4.53

C=CCOC(=O)Nc1ccc(NCc2ccc(F)cc2)nc1N
Log 1/ED50: 4.48

CCOC(=O)Nc1ccc(NCc2ccc(C)c(Cl)c2)nc1N.Cl
Log 1/ED50: 4.083

Cl.Nc1nc(NCc2ccc(F)cc2)ccc1N1CCOC1=O
Log 1/ED50: 4.065

CCOC(=O)Nc1ccc(NCc2ccc(NC(C)=O)cc2)nc1N.Cl
Log 1/ED50: 3.487
